The list is not random: actives were taken first. Their share in the collection is about 1.5%.
CCR6 antagonist: CCR6 receptor antagonists, primary screen, cell-based, CHO-K1, luminescence, beta-arrestin, uHTS; C-C chemokine receptor type 6 (Homo sapiens), P51684; CHO-K1 CCR6 PathHunter beta-arrestin, CCL20-stimulated; inhibition, % at 20 µM; actives 0.49% (n = 340,000); AID 493098, 2011;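 active = compounds whose inhibition of the agonist-driven luminescence signal at 20 µM reaches about 50%, limit read from the data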;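 note: cells stimulated with CCL20 at 14 nM final; plate controls were DMSO with CCL20 for no effect and DMSO without agonist for full effect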
APJ ag: agonists of human apelin receptor APJ, primary screen, CHO-K1 cells, PathHunter beta-arrestin, luminescence | AID 2520, 2010 | P35414 | activation, % at 20 µM | actives 0.11% (n = 330,000) | 0% DMSO wells, 100% apelin;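 active = activation more than six SD over the plate average, tested at 20 µM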;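 note: 0% = DMSO alone and 100% = apelin-13 at 10 nM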
Target sequence (P35414 whole entry, looked up): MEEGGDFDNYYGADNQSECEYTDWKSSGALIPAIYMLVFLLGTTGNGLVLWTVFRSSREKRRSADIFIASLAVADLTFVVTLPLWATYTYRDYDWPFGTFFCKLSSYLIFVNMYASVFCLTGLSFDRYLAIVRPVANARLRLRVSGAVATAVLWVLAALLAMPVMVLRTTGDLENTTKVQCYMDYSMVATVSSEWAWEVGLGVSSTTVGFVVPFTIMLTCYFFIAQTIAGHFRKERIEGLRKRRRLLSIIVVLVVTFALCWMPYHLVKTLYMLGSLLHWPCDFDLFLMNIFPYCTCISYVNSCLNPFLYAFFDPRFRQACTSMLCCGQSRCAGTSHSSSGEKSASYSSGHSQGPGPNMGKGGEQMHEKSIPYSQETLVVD
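Incubation: overnight seeding, 90 min compound at 25 °C, 1 h detection; test system: PathHunter CHO-K1 APJ (AGTRL-1) beta-arrestin reporter cells; amount: 1000 cells/well; doses: one dose, 20 µM compound, 1% DMSO; measured by: beta-gal luminescence; measure: agonist-driven arrestin binding to APJ; benchmarks: negative DMSO alone, positive Apelin-13 at 10 nM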
APJ antag: antagonists of human apelin receptor APJ, primary screen, CHO-K1 cells, beta-arrestin complementation, luminescence. P35414. inhibition, % at 20 µM. actives 0.32% (n = 330,000). AID 2521, 2010;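 active = inhibition above about 40% at 20 µM, limit read from the data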;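 note: cells challenged with 10 nM apelin-13 agonist together with compound; plate controls were apelin-13 plus DMSO wells for no effect and DMSO wells lacking apelin-13 for full effect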
CXCR6 inh: CXCR6 receptor inhibitors, primary screen, cell-based, beta-arrestin, luminescence, CHO-K1 PathHunter, 1536-well | AID 602244, 2012 | inhibition, % at 20 µM | actives 0.36% (n = 360,000); in the data active = inhibition above about 34%, passing the limit was not always enough;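 note: antagonist mode with CXCL16 agonist at 10 nM final; 0% = 10 nM CXCL16 with DMSO and 100% = unstimulated wells without agonist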
Target sequence (O00574 whole entry, looked up): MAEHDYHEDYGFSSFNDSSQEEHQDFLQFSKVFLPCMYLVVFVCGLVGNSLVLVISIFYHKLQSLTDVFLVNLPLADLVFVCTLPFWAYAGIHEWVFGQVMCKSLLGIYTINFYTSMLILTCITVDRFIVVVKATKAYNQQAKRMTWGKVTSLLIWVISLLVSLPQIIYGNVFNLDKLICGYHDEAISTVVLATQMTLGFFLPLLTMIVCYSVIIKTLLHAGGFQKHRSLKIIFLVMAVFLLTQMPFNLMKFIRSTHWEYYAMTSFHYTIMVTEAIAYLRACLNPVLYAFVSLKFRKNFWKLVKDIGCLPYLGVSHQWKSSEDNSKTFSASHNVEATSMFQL
EBI2 antag: EBI2 receptor antagonists, beta-arrestin recruitment, primary screen, cell-based, luminescence, 7a,25-OHC stimulation, uHTS; G-protein coupled receptor 183 (Homo sapiens), P32249; 7a,25-OHC stimulated; inhibition, % at 5 µM; actives 0.81% (n = 360,000); AID 651636, 2012; in the data active = inhibition above about 38%;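 note: enzyme fragment complementation signal reports receptor beta-arrestin coupling in cells; 0% = agonist plus DMSO wells and 100% = wells without agonist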
An asterisk follows results filed as active; . = no result given.

SMILES | CCR6 antagonist | APJ ag | APJ antag | CXCR6 inh | EBI2 antag
Cc1csc(N/N=C/c2ccccn2)n1 | 60.3* | -1.0 | 12.4 | 22.8 | 0.0
O=C(N/N=C/c1cc(Cl)ccc1O)c1ccncc1 | -2.4 | 9.6 | -40.4 | -9.1 | 49.5*
Cc1ccc(/C=C/C(=O)Nc2sc3c(c2C#N)CCCC3)o1 | 17.4 | -3.6 | 14.4 | -5.9 | 7.2
CCOC(=O)/C(C#N)=C/C1=C(N2CCOCC2)CC(C)(C)OC1 | 11.3 | -1.6 | -1.6 | -1.5 | 8.6
COc1cccc(CNC(=O)COC(=O)C2CCN(c3ccc(C(F)(F)F)cn3)CC2)c1 | 6.5 | -1.2 | 17.9 | -9.0 | 2.9
COc1cc(/C=N/NC(=S)NC2CC3CC2C2C=CCC32)ccc1O (stereo not drawn) | 6.2 | 5.1 | 4.8 | 13.5 | 45.1*
CC(=O)OCCCNc1cc(Sc2ccc(Cl)cc2)c2nonc2c1[N+](=O)[O-] | 104.5* | . | . | 92.1* | 68.0*
Cc1ccc2c(c1)C(=O)C(=O)N2CCOc1ccccc1 | 51.3* | -6.9 | 9.6 | 12.3 | -9.3
COc1ccc(-c2nc(=S)c3ccc4ccccc4c3[nH]2)cc1 | 70.8* | . | . | 45.1* | 2.7
COc1ccc(C(=O)CNc2ccccc2Br)cc1 | 15.7 | -7.1 | 5.7 | 8.2 | 10.9
CCOC(=O)[C@@H]1[C@H]2COc3ccccc3[C@H]2N2C(=O)N(c3ccc(Br)cc3)C(=O)[C@]12C | -1.7 | -4.2 | 15.3 | 4.5 | 6.6
CC(=O)N(C(C)=O)C1=C(C#N)C2(CCCCC2)Cc2ccccc21 | -11.9 | -2.1 | 20.9 | 1.0 | 28.4
COc1cc(C(=O)OCC(=O)Nc2ccc(N3CCOCC3)cc2)ccc1OCC(C)C | 7.9 | -6.6 | -54.9 | -2.0 | -4.2
O=C(Cn1sc2ccccc2c1=O)NC12CC3CC(CC(C3)C1)C2 | 28.7 | 7.9 | 3.4 | 40.6* | 32.0
CC(C)C[C@H]1CNC(=O)C(=O)N1C[C@H]1CCCN1C[C@H](CC(C)C)N1C[C@H](Cc2ccccc2)N(CCc2ccccc2)C(=O)C1=O | . | . | . | -11.9 | -4.8
O=C1c2ccccc2[C@@H]2C[C@@H](O)[C@H](Nc3cccc4ccccc34)CCN12 | 23.7 | . | . | -4.2 | -8.0
O=C(CC[C@H]1O[C@@H](n2cnc3c(NC(=O)c4ccccc4)ncnc32)[C@H](O)[C@@H]1O)NCc1ccc(OC(F)(F)F)cc1 | . | . | . | -1.9 | -9.1
Cc1ccc(-n2nc(C)c3c(C)c(CCC(=O)Nc4ccc(CN5CCCC5)cc4)c(C)nc32)cc1 | 52.5* | -0.3 | -4.3 | -9.9 | 13.8
CC(C)(C)N(Cc1ccccc1)C(=O)CSc1nnc(CNc2ccc(F)cc2)o1 | -5.3 | -1.6 | -1.6 | -2.1 | 46.9*
CCC(=O)c1ccc(N2CCN(C(=O)c3ccccc3)CC2)c(F)c1 | 12.7 | -1.3 | -4.5 | -13.4 | -1.4
Cc1ccc(Nc2nc(-c3cccnc3)cs2)cc1Cl | -3.9 | -1.3 | 2.2 | -14.5 | 48.4*
Cc1nn(-c2ccccn2)c2c1C(c1ccccc1Cl)C1=C(N2)c2ccccc2C1=O (stereo not drawn) | 78.8* | -2.4 | 19.0 | 25.9 | -3.7
COc1ccc(OC)c2c1C(=O)C(Cl)=C(Cl)C2=O | 105.0* | -2.9 | 27.4 | 102.1* | 20.6
N#Cc1cc2c(nc1SCC(=O)Nc1sc3c(c1C#N)CCC3)CCC2 | 26.4 | -4.2 | 15.8 | 1.5 | 15.4
COc1cc2ccccc2cc1C(=O)Nc1ccc(Br)cn1 | 1.9 | 2.3 | 6.7 | -16.8 | 47.5*
SMILES | CCR6 antagonist | APJ ag | APJ antag | CXCR6 inh | EBI2 antag
O=C(COC(=O)c1ccccc1C(=O)c1ccc(Cl)c([N+](=O)[O-])c1)NC1CCCCCC1 | 16.4 | 5.2 | 36.2 | 10.5 | 53.0*
CN(C)S(=O)(=O)c1cccc(NC(=O)CSc2cccc3cccnc23)c1 | 71.1* | -6.1 | 11.4 | 51.1* | 28.8
CCOC(=O)N1CCN(C(C(=O)NC2CCCC2)C(C)C)CC1 (stereo not drawn) | . | . | . | . | 8.8
NS(=O)(=O)c1ccc(N/N=C/c2ccc(O)c(O)c2O)c([N+](=O)[O-])c1 | 33.1 | . | . | 10.1 | -6.8
CC(C)(C)c1ccc(CC(=O)N2CCC2(C)C(=O)Nc2cnc3ccccc3c2)cc1 (stereo not drawn) | . | . | . | -15.9 | 18.7
Cc1ccc(OCC(=O)NNC(=S)NC(=O)C(C)(C)C)c(Br)c1 | 58.8* | -5.3 | 9.9 | 37.7 | 6.3
COc1cc(/C=C2/C(=O)ON=C2c2ccccc2)ccc1O | 55.1* | -3.9 | 24.6 | 33.1 | -5.3
COc1ccccc1OC(C)C(=O)N(Cc1ccco1)C1CCS(=O)(=O)C1 (stereo not drawn) | -0.2 | -1.4 | 3.9 | -1.3 | -9.9
COCCn1c(SCC(=O)c2ccc(F)cc2)nnc1C(C)C | 11.6 | -2.5 | 22.1 | 14.4 | 6.8
CN(C)CCn1c2c(c(SCC(=O)N3CCc4ccccc43)nc1=O)CCCC2 | 5.5 | 7.3 | 7.2 | 3.2 | -1.2
COC1(OC)N=C(N)C2(C#N)C(c3ccc(F)cc3)C12C#N (stereo not drawn) | -9.8 | -1.6 | -0.4 | -2.0 | 4.3
COCCNC(=O)C1(C)CCCN(C(=O)c2ccccc2)C1 (stereo not drawn) | . | . | . | 3.3 | -11.1
COc1ccc2ccc(OCC(=O)NCC3CCCO3)cc2c1 (stereo not drawn) | 12.6 | 4.2 | -11.7 | 0.8 | -8.4
CCOc1ccc(N2C(=O)CC(N)C2=O)cc1 (stereo not drawn) | -11.5 | 2.8 | -0.6 | -1.7 | -6.7
O=C1NC(=S)S/C1=C/c1ccc(N2CCOCC2)o1 | 61.6* | -0.8 | -0.5 | 19.9 | -0.4
Cc1cc2c(C)nc(N/N=C/c3ccc([N+](=O)[O-])cc3)nc2o1 | 108.2* | . | . | 3.6 | 0.7
CN1C(=O)C(N=Nc2ccc([N+](=O)[O-])cc2)SC1=S (stereo not drawn) | 86.3* | . | . | 45.4* | -6.8
O=[N+]([O-])c1cc(Cl)cc(/C=N/NC(=S)Nc2ccc(S(=O)(=O)N3CCOCC3)cc2)c1O | 59.9* | -6.8 | 32.9 | 34.8 | 10.4
Cc1ccc2cccc(OCC(=O)Nc3ccc4c(c3)OCO4)c2n1 | 0.8 | -0.4 | 9.9 | 7.4 | -2.2
Cc1ccc(/C=C/C(=O)N2CCN(Cc3ccccc3)CC2)o1 | 9.5 | 2.9 | 7.7 | -3.1 | 1.8
CC(=O)N1C[C@@H](CO)[C@@H](N(C)C(=O)C(C)(C)C)C[C@H]1c1ccccc1 | . | . | . | -3.7 | -17.1
Nc1nn2c(-c3ccccc3)cc(=O)[nH]c2c1N=Nc1ccc(Br)cc1 | 42.6 | . | . | 41.4* | 6.7
CCOC(=O)c1ccc(N2C(=O)C=CC2=O)cc1 | 113.2* | 0.4 | 14.4 | 101.0* | 3.5
CCOC(=O)C1=CCN(S(=O)(=O)c2ccccc2Br)C1c1cccc(Cl)c1 (stereo not drawn) | . | . | . | 4.8 | 28.0
CCOC(=O)C1CCCN(C2=NC(=O)/C(=C/c3ccc(OC)cc3OC)S2)C1 (stereo not drawn) | 12.3 | -1.7 | 6.9 | 5.9 | 10.0

Source: PubChem BioAssay
